Hits are enriched below; roughly 0.98% of the tested compounds scored in any of these assays.
PGC1a acetyl inh: modulators of PGC1a acetylation; U2OS PGC1a acetylation, AlphaScreen anti-acetyl-lysine; with virally co-expressed GCN5 acetyltransferase; inhibition, % at 15.6 µM; hit rate 0.17% among 350,000;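 active = every replicate shows inhibition of at least 40%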
S100A4 MyoIIA: blocks human S100A4 binding to myosin IIA peptide. P26447. S100A4/TAMRA-MyoIIA peptide fluorescence polarization. inhibition, % at 10.7 µM. hit rate 0.14% among 360,000;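 active = mean inhibition of at least 70% across replicates, with every replicate also reaching that level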
Target sequence (P26447 whole entry, looked up): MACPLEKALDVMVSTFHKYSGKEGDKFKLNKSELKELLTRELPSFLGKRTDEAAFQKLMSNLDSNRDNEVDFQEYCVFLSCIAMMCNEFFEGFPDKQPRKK
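Test system – S100A4 monomer (human) · Compound – single-point compound testing · Schedule – 5 min incubation before reading · Probe or stimulus – TAMRA-labelled myosin IIA heavy-chain peptide probe, 5 nM · Benchmarks – neutral control DMSO, positive control TFP · Medium – Calcium-containing HEPES buffer, pH 7.2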
ERAP1 HTS inh: blocks human ERAP1 aminopeptidase activity | Q9NZ08 | recombinant ERAP1, Leu-AMC fluorescence, 60 min | inhibition, % at 10.7 µM | hit rate 0.15% among 340,000 | AID 652197;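 active = mean replicate inhibition of at least 30%, or all replicates individually reaching that 30% level; inactive = mean below 30% and not every replicate reaching it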
C2C12 statin: suppressors of simvastatin-induced myotoxicity in C2C12 myotubes. ATP luminescence, 48 h; scaled: DMSO 0, geranylgeraniol control 100. rescue of ATP level, % at 7.49 µM. hit rate 0.78% among 330,000. AID 602340;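 active = mean ATP rescue above about 67%, or every replicate alone reaching that limit, limit read from the data, passing the limit was not always enough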;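 note: myotubes were challenged with 10 µM simvastatin during compound exposure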
Rtt109 HAT inh: C. albicans Rtt109 histone acetyltransferase inhibition; Q5AAJ8; purified Rtt109/Vps75, ThioGlo CoA-SH fluorescence, 4 h; inhibition, % at 34.9 µM; hit rate 0.16% among 330,000; AID 540336;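 active = inhibition of at least 50% in every replicate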
Target sequence (Q5AAJ8 whole entry, looked up): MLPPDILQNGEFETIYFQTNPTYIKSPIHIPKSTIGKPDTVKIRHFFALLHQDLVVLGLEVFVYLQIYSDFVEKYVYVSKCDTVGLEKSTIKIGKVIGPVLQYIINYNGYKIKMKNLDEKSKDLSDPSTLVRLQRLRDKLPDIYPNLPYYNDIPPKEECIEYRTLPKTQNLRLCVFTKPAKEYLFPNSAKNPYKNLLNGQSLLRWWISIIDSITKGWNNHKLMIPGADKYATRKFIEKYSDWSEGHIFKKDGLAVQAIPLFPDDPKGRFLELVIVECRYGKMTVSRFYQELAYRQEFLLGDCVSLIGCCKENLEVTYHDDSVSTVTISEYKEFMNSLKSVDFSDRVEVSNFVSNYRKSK
Large screens that a line does not name were inactive.

CC(c1ccccc1)n1c(Br)nc2c1c(=O)[nH]c(=O)n2C (stereo not drawn)	none
COc1cccc(CNC(=O)CSc2nnc3c(n2)[nH]c2ccc(F)cc23)c1	none (no result: PGC1a acetyl inh)
COc1cccc(-c2csc(N3CCN(C(=O)Nc4ccccc4OC)CC3)n2)c1	C2C12 statin 77.1
O=C(Nc1cccc(F)c1)N1CC(=O)N2[C@H](C1)[C@H](c1ccc(-c3ccccc3)cc1)[C@@H]2CO	none (no result: C2C12 statin, Rtt109 HAT inh)
N#CC12COC3(CCCCC3C1(C#N)C#N)OC2=N (stereo not drawn)	S100A4 MyoIIA 79 (no result: PGC1a acetyl inh, C2C12 statin)
COc1ccc(S(=O)(=O)N(C)C[C@H]2Oc3ccc(NS(C)(=O)=O)cc3CC(=O)N([C@@H](C)CO)C[C@@H]2C)cc1	none (no result: Rtt109 HAT inh)
CCCNC(=O)Nc1ccc2c(c1)OC[C@@H](C)N(Cc1ccncc1)C[C@H](C)[C@@H](OC)CN(C)C2=O	none (no result: Rtt109 HAT inh)
O=C(C[C@H]1CC[C@H](NC(=O)NC2CCCCC2)[C@H](CO)O1)NCc1ccc(Cl)cc1	PGC1a acetyl inh 54 (no result: Rtt109 HAT inh)
O=C(O)CCc1ccc(-c2ccccc2)o1	Rtt109 HAT inh 78 (no result: S100A4 MyoIIA, ERAP1 HTS inh)
COc1ccc(CNC(=O)COC(=O)c2ccc(S(=O)(=O)N3CCCCC3)cc2)cc1	Rtt109 HAT inh 52
CC(C)NC(=O)Nc1ccc2c(c1)C(=O)N([C@@H](C)CO)C[C@@H](C)[C@@H](CN(C)Cc1ccc(-c3ccccc3)cc1)O2	none (no result: Rtt109 HAT inh)
Cc1ccc(/C=C2\SC(=S)N(CCCC(=O)Nc3ccccn3)C2=O)cc1	none (no result: S100A4 MyoIIA, ERAP1 HTS inh, C2C12 statin)
CC[C@@H](C)[C@H](NC(=O)OC(C)(C)C)c1nnc(S(=O)(=O)Cc2cc(C)ccc2C)o1	Rtt109 HAT inh 133 (no result: S100A4 MyoIIA, ERAP1 HTS inh)
CCN(Cc1nc2cc(Cl)ccc2c(=O)[nH]1)C(=O)c1nn(C)c(=O)c2ccccc12	ERAP1 HTS inh 63
Cn1cc(/C=C/C(=O)c2ccccc2)c2ccccc21	none (no result: PGC1a acetyl inh)
COc1ccc(S(=O)(=O)N(C)C[C@@H]2Oc3c(NC(=O)Nc4ccc5c(c4)OCO5)cccc3C(=O)N([C@H](C)CO)C[C@H]2C)cc1	none (no result: C2C12 statin, Rtt109 HAT inh)
O=C(CNC(=O)c1ccc(Br)o1)NC12CC3CC(CC(C3)C1)C2	Rtt109 HAT inh 57.6 (no result: C2C12 statin)
Cc1ccc(C2CC(c3cccs3)=NN2C(=O)c2ccc(Br)o2)cc1 (stereo not drawn)	C2C12 statin 93 (no result: S100A4 MyoIIA, ERAP1 HTS inh)
Cc1ccc(-c2noc(CCCOc3ccc(Cl)cc3Cl)n2)cc1	none (no result: S100A4 MyoIIA, ERAP1 HTS inh)
O=C(O)c1ccccc1C(=O)Nc1n[nH]c(=S)s1	ERAP1 HTS inh 79.3
COc1ccccc1NC1=C(Cl)C(=O)N(C2CCCCC2)C1=O	Rtt109 HAT inh 51.9 (no result: S100A4 MyoIIA, ERAP1 HTS inh)
Cc1ccc(-c2csc(NC(=O)c3ccc(-c4ccccc4)cc3)n2)o1	C2C12 statin 89 (no result: S100A4 MyoIIA, ERAP1 HTS inh)
O=C(Nc1ccc(Oc2cccnc2)cc1)C1CCN(Cc2cc(Cl)ccc2O)CC1	Rtt109 HAT inh 59
O=C1/C(=C/c2ccncc2)CCC/C1=C\c1ccncc1	PGC1a acetyl inh 78, C2C12 statin 250 (no result: ERAP1 HTS inh)
O=C(CCN1C(=O)/C(=C/c2ccccc2)SC1=S)NCCCN1CCOCC1	PGC1a acetyl inh 56.4
Cc1cc2cc(CNC(=O)c3ccc(S(=O)(=O)N4CCCCC4)cc3)ccc2n1C	none
O=C(CCC(=O)OCC(=O)c1ccc([N+](=O)[O-])cc1)Nc1ccccc1Cl	Rtt109 HAT inh 75 (no result: PGC1a acetyl inh, S100A4 MyoIIA, ERAP1 HTS inh)
Cc1cc2cc(CNC(=O)c3ccc(S(=O)(=O)N4CCCC4)cc3)ccc2n1C	S100A4 MyoIIA 121
CCOC(=O)Cn1c(C)[n+](CC(=O)c2ccccc2)c2ccccc21	Rtt109 HAT inh 55
CC(C)NC(=O)Nc1ccc2c(c1)C(=O)N([C@H](C)CO)C[C@@H](C)[C@H](CN(C)S(=O)(=O)c1cccs1)O2	none (no result: S100A4 MyoIIA, ERAP1 HTS inh, C2C12 statin, Rtt109 HAT inh)
C[C@@H]1CCCCO[C@H](CN(C)S(C)(=O)=O)[C@@H](C)CN([C@@H](C)CO)C(=O)c2cc(NS(=O)(=O)c3ccc(F)cc3)ccc2O1	C2C12 statin 102 (no result: Rtt109 HAT inh)
O=C(NCC1CC1)Nc1ccccc1F	PGC1a acetyl inh 82.8
CN(C)CC(=O)N[C@H]1CC[C@@H](CC(=O)NCc2ccc(Cl)cc2)O[C@@H]1CO	S100A4 MyoIIA 82 (no result: Rtt109 HAT inh)
CC(C)C(C(=O)Nc1ccccc1F)N1C(=O)c2ccccc2C1=O (stereo not drawn)	none (no result: ERAP1 HTS inh)
COc1ccc(CN(C)C[C@@H]2OCCCC[C@H](C)Oc3ccc(NC(=O)NC4CCCCC4)cc3C(=O)N([C@H](C)CO)C[C@H]2C)cc1	none (no result: C2C12 statin, Rtt109 HAT inh)
N#Cc1cc2c(nc1SCC(=O)N1CCCCC1)CCCCC2	C2C12 statin 116.8 (no result: S100A4 MyoIIA, ERAP1 HTS inh)
COCC(=O)N(C)C[C@@H]1Oc2ncc(-c3ccc(C#N)cc3)cc2C(=O)N([C@H](C)CO)C[C@H]1C	none (no result: Rtt109 HAT inh)
C/C=C/c1cnc2c(c1)C(=O)N([C@@H](C)CO)C[C@H](C)[C@H](CN(C)Cc1ccccc1)O2	none (no result: Rtt109 HAT inh)
N#Cc1c(/N=C/c2cc(Br)cs2)sc2c1CCC2	C2C12 statin 68.5 (no result: S100A4 MyoIIA, ERAP1 HTS inh)
